Results: ChEMBL document CHEMBL1141908, “Inositol tripyrophosphate: a new membrane permeant allosteric effector of haemoglobin” (2005)
Where “and” joins values, the source holds several entries; their conditions need not be identical. Equal values may be shown once.

Key:
[1] = molecular target: Hemoglobin beta chain (Mus musculus) (UniProt P02089); experiment: In vitro P50 value of free haemoglobin of murine was determined after incubation with compound (concentration 60 mM); assay type: functional
Sequence of Hemoglobin beta chain (Mus musculus) (P02089 whole entry): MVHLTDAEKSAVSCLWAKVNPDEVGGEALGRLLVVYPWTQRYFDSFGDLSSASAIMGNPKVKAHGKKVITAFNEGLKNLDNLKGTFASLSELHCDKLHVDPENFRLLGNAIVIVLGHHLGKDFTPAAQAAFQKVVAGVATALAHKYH
Method in brief: (§1)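 Free haemoglobin (human or murine) was mixed with a 60 mM compound solution adjusted to pH 6.9–7.1. Oxy-Hb dissociation curves were recorded on a Hemox Analyzer. P50 is the O2 partial pressure at 50% Hb saturation, and the shift is expressed as a percentage of untreated Hb. Means of three to ten P50 values were calculated, depending on the compound and species.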

[2] = molecular target: Hemoglobin beta chain (Mus musculus) (UniProt P02089); experiment: In vitro percent P50 value of free haemoglobin of murine was determined after incubation with compound (concentration 60 mM); assay type: functional; method in brief: as §1
[3] = In vitro P50 value of free haemoglobin of human was determined after incubation with compound (concentration 60 mM)
[4] = In vitro percent P50 value of free haemoglobin of human was determined after incubation with compound (concentration 60 mM)
[5] = species: Mus musculus; experiment: In vitro P50 value of whole blood of murine was determined after incubation with compound (concentration 30 mM); assay type: functional
Method in brief: (§2)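 Whole blood (human, murine or porcine) incubated 1:1 vol/vol with effector solution at 290–310 mOsM, pH 7, for 60 min at 37 C. Cells then washed three times in 20 mM bis-Tris, pH 7, 308 mOsM. Hb–O2 curves read on a Hemox Analyzer in 20 mM Hemox buffer, pH 7.1–7.2, 37 C. P50 shift in % reported as mean of four values ± SD.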

[6] = species: Mus musculus; experiment: In vitro percent P50 value of whole blood of murine was determined after incubation with compound (concentration 30 mM); assay type: functional; method in brief: as §2
[7] = species: Homo sapiens; experiment: In vitro P50 value of whole blood of human was determined after incubation with compound (concentration 30 mM); assay type: functional; method in brief: as §2
[8] = species: Homo sapiens; experiment: In vitro percent P50 value of whole blood of human was determined after incubation with compound (concentration 30 mM); assay type: functional; method in brief: as §2
[9] = species: Mus musculus; experiment: In vitro percent P50 value of whole blood of murine was determined after incubation with compound (concentration 60 mM); assay type: functional; method in brief: as §2
[10] = molecular target: Hemoglobin subunit beta (Sus scrofa) (UniProt P02067); experiment: In vitro P50 value of free haemoglobin of procine was determined after incubation with compound (concentration 60 mM); assay type: functional
Sequence of Hemoglobin subunit beta (Sus scrofa) (P02067 whole entry): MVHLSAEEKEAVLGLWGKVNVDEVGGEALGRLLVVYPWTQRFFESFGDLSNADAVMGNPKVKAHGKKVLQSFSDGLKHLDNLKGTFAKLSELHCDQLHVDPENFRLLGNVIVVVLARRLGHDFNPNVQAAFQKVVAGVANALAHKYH
Method in brief: (§3)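 Porcine free Hb mixed with the effector solution (60 mM; pH adjusted to 6.9–7.1). Hb–O2 dissociation curves recorded on a Hemox Analyzer. P50 is the pO2 at 50% Hb saturation. Shift reported as % change versus control; means of three P50 values.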

[11] = molecular target: Hemoglobin subunit beta (Sus scrofa) (UniProt P02067); experiment: In vitro percent P50 value of free haemoglobin of procine was determined after incubation with compound (concentration 60 mM); assay type: functional; method in brief: as §3
[12] = In vitro P50 value of whole blood of procine was determined after incubation with compound (concentration 30 mM); assay type: functional, Sus scrofa; details: in the assay text read “concentration 60 mM” for “concentration 30 mM”; method in brief: as §2
[13] = species: Homo sapiens; experiment: In vitro percent P50 value of whole blood of human was determined after incubation with compound (concentration 60 mM); assay type: functional; method in brief: as §2
[14] = species: Mus musculus; experiment: In vitro percent P50 value of whole blood of murine was determined after incubation with compound (concentration 4 mM); assay type: functional; method in brief: as §2
[15] = In vitro percent P50 value of whole blood of procine was determined after incubation with compound (concentration 60 mM); assay type: functional, Sus scrofa; method in brief: as §2

Compound | P50 [1] | P50 [2] | P50 [5] | P50 [6] | other results
NC1CCCCCCC1.NC1CCCCCCC1.NC1CCCCCCC1.NC1CCCCCCC1.NC1CCCCCCC1.NC1CCCCCCC1.O=P1(O)OC2C3OP(=O)(O)OP(=O)(O)OC3C3OP(=O)(O)OP(=O)(O)OC3C2OP(=O)(O)O1 (centres undefined) [listing 1 of 2 here] | 30.6 Torr | 23% |  |  | 
O=P1(O)OC2C3OP(=O)(O)OP(=O)(O)OC3C3OP(=O)(O)OP(=O)(O)OC3C2OP(=O)(O)O1.c1ccncc1.c1ccncc1.c1ccncc1.c1ccncc1.c1ccncc1 (centres undefined) | 50 Torr | 100% |  |  | P50 [3]: 31.6 Torr; P50 [4]: 107%
C1CNCCN1.C1CNCCN1.C1CNCCN1.C1CNCCN1.C1CNCCN1.C1CNCCN1.O=P1(O)OC2C3OP(=O)(O)OP(=O)(O)OC3C3OP(=O)(O)OP(=O)(O)OC3C2OP(=O)(O)O1 (centres undefined) [ITPP PIPERAZINIUM] |  |  | 41.9 Torr | 7% | 
NC1CCCCCCC1.NC1CCCCCCC1.NC1CCCCCCC1.NC1CCCCCCC1.NC1CCCCCCC1.NC1CCCCCCC1.O=P1(O)OC2C3OP(=O)(O)OP(=O)(O)OC3C3OP(=O)(O)OP(=O)(O)OC3C2OP(=O)(O)O1 (centres undefined) [listing 2 of 2 here] |  |  | 41.7 Torr | 10% | 
O=P1([O-])OC2C3OP(=O)([O-])OP(=O)([O-])OC3C3OP(=O)([O-])OP(=O)([O-])OC3C2OP(=O)([O-])O1.[Ca+2].[Ca+2].[Ca+2] (centres undefined) |  |  | 55.3 Torr |  | P50 [7]: 31 Torr; P50 [8]: 25%; P50 [9]: 38%
NC1CCCCCC1.NC1CCCCCC1.NC1CCCCCC1.NC1CCCCCC1.NC1CCCCCC1.NC1CCCCCC1.O=P1(O)OC2C3OP(=O)(O)OP(=O)(O)OC3C3OP(=O)(O)OP(=O)(O)OC3C2OP(=O)(O)O1 (centres undefined) [listing 1 of 2 here] |  |  | 41.3 Torr | 9% | 
NC1CCCCCC1.NC1CCCCCC1.NC1CCCCCC1.NC1CCCCCC1.NC1CCCCCC1.NC1CCCCCC1.O=P1(O)OC2C3OP(=O)(O)OP(=O)(O)OC3C3OP(=O)(O)OP(=O)(O)OC3C2OP(=O)(O)O1 (centres undefined) [listing 2 of 2 here] | 43.8 Torr | 76% |  |  | 
O=P1(O)OC2C3OP(=O)(O)OP(=O)(O)OC3C3OP(=O)(O)OP(=O)(O)OC3C2OP(=O)(O)O1 (centres undefined) | 69.7 Torr [middle of 4 runs] | 189% [middle of 4 runs] |  |  | P50 [10]: 68.1 Torr; P50 [11]: 209%; P50 [3]: 49.8 Torr and 33.1 Torr; P50 [4]: 225% and 170%
C1CNCCN1.C1CNCCN1.C1CNCCN1.O=P1(O)OC2C3OP(=O)(O)OP(=O)(O)OC3C3OP(=O)(O)OP(=O)(O)OC3C2OP(=O)(O)O1 (centres undefined) [ITPP TRIPIPERAZINIUM SALT] |  |  | 42.3 Torr | 8% | 
CN(C)C1CCCCC1.CN(C)C1CCCCC1.CN(C)C1CCCCC1.CN(C)C1CCCCC1.CN(C)C1CCCCC1.CN(C)C1CCCCC1.O=P1(O)OC2C3OP(=O)(O)OP(=O)(O)OC3C3OP(=O)(O)OP(=O)(O)OC3C2OP(=O)(O)O1 (centres undefined) [listing 1 of 2 here] |  |  | 45.5 Torr | 20% | 
O=P1(O)OC2C3OP(=O)(O)OP(=O)(O)OC3C3OP(=O)(O)OP(=O)(O)OC3C2OP(=O)(O)O1.c1ccncc1.c1ccncc1.c1ccncc1.c1ccncc1.c1ccncc1 (centres undefined) [ITPP PYRIDINIUM SALT] |  |  | 42.7 Torr | 13% | P50 [7]: 24.3 Torr; P50 [8]: 10%
O=P1([O-])OC2C3OP(=O)([O-])OP(=O)([O-])OC3C3OP(=O)([O-])OP(=O)([O-])OC3C2OP(=O)([O-])O1.[Na+].[Na+].[Na+].[Na+].[Na+].[Na+] (centres undefined) [ITPP SODIUM SALT] |  |  |  |  | P50 [7]: 30.8 Torr; P50 [12]: 44.2 Torr; P50 [13]: 39%; P50 [14]: 29%; P50 [15]: 40%
CN(C)C1CCCCC1.CN(C)C1CCCCC1.CN(C)C1CCCCC1.CN(C)C1CCCCC1.CN(C)C1CCCCC1.CN(C)C1CCCCC1.O=P1(O)OC2C3OP(=O)(O)OP(=O)(O)OC3C3OP(=O)(O)OP(=O)(O)OC3C2OP(=O)(O)O1 (centres undefined) [listing 2 of 2 here] | 45.1 Torr | 81% |  |  | 
